Usually IC50 stands for the concentration that inhibits the measured activity by half. The low end stands for greater potency, the high end for weaker potency.

The target of assay [1] is T1, Steroid 17-alpha-hydroxylase/17,20 lyase (Rattus norvegicus, UniProt P11715).
T1 sequence (P11715 whole entry): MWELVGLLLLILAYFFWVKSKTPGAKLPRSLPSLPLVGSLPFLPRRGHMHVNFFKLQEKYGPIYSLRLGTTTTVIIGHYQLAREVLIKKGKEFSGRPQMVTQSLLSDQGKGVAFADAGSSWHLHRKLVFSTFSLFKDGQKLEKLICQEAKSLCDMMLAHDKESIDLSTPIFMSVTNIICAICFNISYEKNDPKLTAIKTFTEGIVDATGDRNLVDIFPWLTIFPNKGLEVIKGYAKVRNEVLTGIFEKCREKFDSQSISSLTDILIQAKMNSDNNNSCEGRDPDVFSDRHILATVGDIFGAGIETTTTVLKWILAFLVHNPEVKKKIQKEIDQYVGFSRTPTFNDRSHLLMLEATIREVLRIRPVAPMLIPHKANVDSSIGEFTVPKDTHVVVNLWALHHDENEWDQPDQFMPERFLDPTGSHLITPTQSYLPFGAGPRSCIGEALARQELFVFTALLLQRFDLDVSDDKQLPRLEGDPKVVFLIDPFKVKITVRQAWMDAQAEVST
The experiment in a line: Evaluated for the inhibitory activity towards Cytochrome P450 17 rat enzyme using testicular microsome at 25 uM of substrate (progesterone). A digest of the protocol:
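Testicular microsomes (human for human enzyme, rat for rat enzyme) incubated with progesterone substrate at 25 µM; product measured by RP-HPLC with UV detection. IC50 = concentration giving 50% inhibition, mean of at least two experiments.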

Assay [2] addresses T2, Steroid 17-alpha-hydroxylase/17,20 lyase (Homo sapiens, UniProt P05093).
T2 sequence (P05093 whole entry): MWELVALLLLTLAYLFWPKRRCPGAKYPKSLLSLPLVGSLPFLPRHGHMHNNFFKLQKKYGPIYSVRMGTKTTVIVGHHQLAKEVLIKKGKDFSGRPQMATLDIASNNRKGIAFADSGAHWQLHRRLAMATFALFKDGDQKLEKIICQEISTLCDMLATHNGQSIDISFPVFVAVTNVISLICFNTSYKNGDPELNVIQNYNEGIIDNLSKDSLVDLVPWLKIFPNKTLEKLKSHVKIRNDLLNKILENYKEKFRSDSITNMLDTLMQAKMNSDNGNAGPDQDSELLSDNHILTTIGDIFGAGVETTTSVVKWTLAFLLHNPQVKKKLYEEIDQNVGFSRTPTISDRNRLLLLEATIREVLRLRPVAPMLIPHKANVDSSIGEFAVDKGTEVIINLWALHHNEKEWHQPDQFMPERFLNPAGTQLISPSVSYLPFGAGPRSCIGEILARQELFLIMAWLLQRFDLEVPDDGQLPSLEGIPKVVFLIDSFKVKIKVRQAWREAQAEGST
The experiment in a line: Evaluated for the inhibitory activity towards Cytochrome P450 17 human enzyme using testicular microsome at 25 uM of substrate (progesterone).

Assay [3] deals with T3, 3-oxo-5-alpha-steroid 4-dehydrogenase 2 (Homo sapiens, UniProt P31213).
T3 sequence (P31213 whole entry): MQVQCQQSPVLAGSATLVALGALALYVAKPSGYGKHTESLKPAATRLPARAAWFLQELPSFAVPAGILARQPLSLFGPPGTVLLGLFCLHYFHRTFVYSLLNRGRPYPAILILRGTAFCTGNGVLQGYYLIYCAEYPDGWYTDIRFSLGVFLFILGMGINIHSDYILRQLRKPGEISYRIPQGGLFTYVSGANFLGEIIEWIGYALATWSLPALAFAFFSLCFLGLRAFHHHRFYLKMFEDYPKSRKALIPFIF
The experiment in a line: Evaluated for the inhibitory activity against human steroid 5-alpha-reductase type 2 from human BPH tissue at 210 nM of testosterone. An outline of the steps: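 Enzyme from prostate homogenate of BPH patients, assayed at pH 5.5 with radiolabeled testosterone at 210 nM; product separated by HPLC. IC50 taken as inhibitor concentration giving 50% inhibition; mean of at least two experiments.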

Turning to `CC(N=O)[C@H]1CCC2C3CCC4=CC(=O)CCC4(C)C3CCC21C` (stereo partly drawn) [17-(1-Hydroxyimino-ethyl)-10,13-dimethyl-1,2,6,7,8,9,10,11,12,13,14,15,16,17-tetradecahydro-cyclopenta[a]phenanthren-3-one], the half-maximal inhibitory concentration (IC50) in assay [1] was greater than 125 µM; in assay [2] it was greater than 2.5 µM; in assay [3], 0.58 µM.

The record behind these values is BindingDB's records for doi:10.1021/jm001008m (University of The Saarland, 2000).
